Results as given in ChEMBL document CHEMBL4304755, “Diacetal Ditellurides as Highly Active and Selective Antiparasitic Agents toward Leishmania amazonensis” (ACS Med Chem Lett, 2019).
pIC50: −log10 of the molar value.

Key:
Leishmania amazonensis [1] = test: Antileishmanial activity against promastigote stage of Leishmania amazonensis MHOM/BR/Josefa incubated for 72 hrs by XTT assay; format: functional, organism-based
Procedure, shortened: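 Promastigotes; IC50 is the concentration giving 50% growth inhibition. Values are mean ± SD of three separate experiments.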

Leishmania amazonensis [2] = test: Ratio of IC50 for miltefosine to IC50 for test compound for antileishmanial activity against promastigote stage of Leishmania amazonensis MHOM/BR/Josefa incubated for 72 hrs by XTT assay; format: functional
[3] = Selectivity index, ratio of CC50 for mouse J774A1 cells to IC50 for promastigote stage of Leishmania amazonensis MHOM/BR/Josefa; format: toxicity; details: read-out: Ratio CC50/IC50
Procedure, shortened: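 SI is calculated as CC50 on J774A1 cells divided by the corresponding IC50 on promastigotes.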

[4] = Cytotoxicity against BALB/c mouse peritoneal macrophages incubated for 48 hrs by MTT assay; format: cell-based, Peritoneal macrophage
Procedure, shortened: (§1)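 Intracellular amastigotes in macrophages and the matched macrophage cytotoxicity readout. Values are mean ± SD from three different experiments.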

[5] = Selectivity index, ratio of CC50 for BALB/c mouse peritoneal macrophage to IC50 for amastigotes stage of Leishmania amazonensis MHOM/BR/Josefa infected in BALB/c mouse peritoneal macrophage; format: toxicity; details: peritoneal macrophages, read-out: Ratio CC50/IC50
Leishmania amazonensis [6] = test: Antileishmanial activity against amastigotes stage of Leishmania amazonensis MHOM/BR/Josefa infected in BALB/c mouse peritoneal macrophage incubated for 48 hrs by Giemsa staining based microscopic method; format: functional, organism-based; procedure, shortened: as §1
Leishmania amazonensis [7] = test: Antileishmanial activity against promastigote stage of Leishmania amazonensis MHOM/BR/73/M2269 by erythrosine-B staining based Neubauer chamber based cell counting method; format: functional, organism-based
Leishmania chagasi = test: Antileishmanial activity against amastigotes stage of Leishmania chagasi MHOM/BR/1972/LD infected in BALB/c mouse bone-marrow derived macrophages incubated for 3 days by hematoxylin-eosin staining based cell counting method; format: functional, organism-based; details: 72 h

SMILES	pIC50 (Leishmania amazonensis [1])	Ratio IC50 (Leishmania amazonensis [2])	selectivity ratio [3]	CC50 at 48 h [4] [µM]	selectivity ratio [5]	pIC50 (Leishmania amazonensis [6])	pIC50 (Leishmania amazonensis [7])	pIC50 (Leishmania chagasi)
CC1(c2ccccc2[Te][Te]c2ccccc2C2(C)OCCO2)OCCO1	5.10	3	2	–	–	–	–	–
CCCCCCCCCCCCCCCCOP(=O)([O-])OCC[N+](C)(C)C [MILTEFOSINE]	4.68	–	3	20.3	12	5.77	–	–
CC[N+](CC)(CC)Cc1ccccc1.ClC1=C[Te-](Cl)(Cl)(Cl)OC1	–	–	–	–	–	–	5.40	–
CC1(c2cccc([Te][Te]c3cccc(C4(C)OCCO4)c3)c2)OCCO1	6.05	20	25	–	–	–	–	–
c1ccc([Te][Te]c2ccccc2)cc1	5.85	–	42	–	–	–	–	–
COc1ccc([Te]2(Cl)OC3(CCCCC3)/C2=C\Cl)cc1 (stereo unspecified)	–	–	–	–	–	–	–	6.30
CC1(c2ccc([Te][Te]c3ccc(C4(C)OCCO4)cc3)cc2)OCCO1	6.05	20	194	8.3	18	6.30	–	–
